This note sets out measurements from ChEMBL document CHEMBL1152895, “Diacylhydrazine derivatives as novel potential chitin biosynthesis inhibitors: design, synthesis, and structure-activity relationship” (Eur J Med Chem, 2009).

Calls of active or inactive are those of the source. The rule behind the calls is not given here.

This assay concerns Saccharomyces cerevisiae. Put plainly: Inhibition of yeast chitin synthase at 100 ug/mL by high throughput assay. In short, it runs like this: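 Cell-extract enzymatic assay of chitin synthesis. Cells were pelleted at 1500 × g for 10 min at 4 °C, then broken by grinding with glass beads under liquid nitrogen. Activity was scored as percent inhibition, also converted to D = log[a/(100−a)] − log Mw.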

In the case of `CCCCC(CCCC)N(NC(=O)c1ccc(CC)cc1)C(=O)CCl`, the inhibition (in general, the drop in the measured response relative to a control, in per cent) is “Active”.
The value for `CCCCC(CCCC)N(NC(=O)c1cc(OC)c(OC)c(OC)c1)C(=O)c1cc(F)c(OC)c(F)c1F` was “Active”.
As for `CCCCC(CCCC)N(NC(=O)c1ccccc1Cl)C(=O)c1cc(C)cc(C)c1`, the entry is “Active”; as for `CCCCC(CCCC)N(NC(=O)c1ccc(CC)cc1)C(=O)c1ccccc1Cl`, “Active”; as for `CCCCC(CCCC)N(NC(=O)c1ccc(CC)cc1)C(=O)c1ccc2c(c1)OCO2`, “Active”.
As for `CCCCC(CCCC)N(NC(=O)c1cc(C)cc(C)c1)C(=O)c1ccc(CC)cc1`, the inhibition result was “Active”.
As for `CCCCC(CCCC)N(NC(=O)c1ccc(Cl)cc1Cl)C(=O)c1cc(C)cc(C)c1`, the entry is “Active”; as for `CCCCC(CCCC)N(NC(=O)c1ccc(CC)cc1)C(=O)c1ccccc1OC`, 79%; as for `CCCCC(CCCC)N(NC(=O)c1ccccc1Cl)C(=O)c1ccccc1OC`, 81%.
As to `CCCCC(CCCC)N(NC(=O)c1cc(OC)c(OC)c(OC)c1)C(=O)c1ccccc1Cl`, the inhibition entry was “Active”.
As for `CCCCC(CCCC)N(NC(=O)c1cccc(OC)c1)C(=O)c1ccccc1`, the entry is “Active”.
The value for `CCCCC(CCCC)N(NC(=O)c1ccc(CC)cc1)C(=O)c1cc(C)cc(C)c1` was “Active”.
The value for `CCCCC(CCCC)N(NC(=O)c1ccccc1Cl)C(=O)c1ccc(F)cc1` was “Active”; that for `CCCCC(CCCC)N(NC(=O)c1ccc(CC)cc1)C(=O)c1cc(F)c(OC)c(F)c1F` was “Active”; that for `CCCCC(CCCC)N(NC(=O)c1ccc(Cl)cc1)C(=O)c1ccccc1OC` was “Active”.
For the compound `CCCCC(CCCC)N(NC(=O)c1cc(OC)c(OC)c(OC)c1)C(=O)c1cc(C)cc(C)c1`, the inhibition result was “Active”.
As for `CCCCC(CCCC)N(NC(=O)c1ccc(Cl)cc1)C(=O)c1cc(C)cc(C)c1`, the entry is “Active”; as for `CCCCC(CCCC)N(NC(=O)c1ccccc1Cl)C(=O)c1cccc(F)c1`, “Active”; as for `CCCCC(CCCC)N(NC(=O)c1ccccc1Cl)C(=O)c1ccccc1`, “Active”.
